APJ agonist: agonists of human apelin receptor APJ, primary screen, CHO-K1 cells, PathHunter beta-arrestin, luminescence. 0.11% of 330,000 active. 0% DMSO wells, 100% apelin. P35414. AID 2520, 2010. activation, % at 20 µM;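 active = activation more than six SD over the plate average, tested at 20 µM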;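 also: 0% = DMSO alone and 100% = apelin-13 at 10 nM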
Target sequence (P35414 whole entry, looked up): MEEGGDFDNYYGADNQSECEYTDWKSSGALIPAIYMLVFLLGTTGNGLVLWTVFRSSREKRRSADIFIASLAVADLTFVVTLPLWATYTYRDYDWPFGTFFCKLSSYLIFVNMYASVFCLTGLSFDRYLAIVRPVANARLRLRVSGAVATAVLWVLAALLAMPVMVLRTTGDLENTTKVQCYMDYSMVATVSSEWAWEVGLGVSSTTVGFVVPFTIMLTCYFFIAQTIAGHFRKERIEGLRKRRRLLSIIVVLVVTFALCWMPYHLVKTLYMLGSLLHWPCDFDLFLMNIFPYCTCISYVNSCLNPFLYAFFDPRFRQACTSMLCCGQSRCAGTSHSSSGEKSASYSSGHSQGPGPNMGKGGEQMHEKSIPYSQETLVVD
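Test system – PathHunter CHO-K1 APJ (AGTRL-1) beta-arrestin reporter cells · Input – 1000 cells/well · Compound – single test compound dose, 20 µM final, 1% DMSO · Times – compound stimulation 90 min at 25 °C, detection 60 min · Technique – beta-gal luminescence · Read-out basis – APJ–arrestin association signal · Control set – negative DMSO alone, positive Apelin-13 at 10 nM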
APJ antagonist: antagonists of human apelin receptor APJ, primary screen, CHO-K1 cells, beta-arrestin complementation, luminescence | P35414 | inhibition, % at 20 µM | 0.32% of 330,000 active;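 active = inhibition above about 40% at 20 µM, limit read from the data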;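 also: cells challenged with 10 nM apelin-13 agonist together with compound; plate controls were apelin-13 plus DMSO wells for no effect and DMSO wells lacking apelin-13 for full effect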
CCR6 antag: CCR6 receptor antagonists, primary screen, cell-based, CHO-K1, luminescence, beta-arrestin, uHTS | C-C chemokine receptor type 6 (Homo sapiens), P51684 | CHO-K1 CCR6 PathHunter beta-arrestin, CCL20-stimulated | inhibition, % at 20 µM | 0.49% of 340,000 active | AID 493098, 2011;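 active = compounds whose inhibition of the agonist-driven luminescence signal at 20 µM reaches about 50%, limit read from the data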;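 also: cells stimulated with CCL20 at 14 nM final; plate controls were DMSO with CCL20 for no effect and DMSO without agonist for full effect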
m5-HT2A agonist: mouse Htr2a agonists via beta-arrestin recruitment, primary screen, cell-based, luminescence; 5-hydroxytryptamine receptor 2A (Mus musculus), P35363; CHO-K1 mHTR2A beta-arrestin complementation; percent of 30 µM serotonin response; AID 624169, 2012; activation, % at 7.6 µM; 0.66% of 360,000 active;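 active = activation above a run cutoff, the mean activation of all tested compounds plus 3 SD, cut at about 14% in these data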;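 also: 0% = plate median of compound wells and 100% = 30 µM serotonin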
CXCR6 inh: CXCR6 receptor inhibitors, primary screen, cell-based, beta-arrestin, luminescence, CHO-K1 PathHunter, 1536-well. C-X-C chemokine receptor type 6 (Homo sapiens), O00574. inhibition, % at 20 µM. 0.36% of 360,000 active; in the data active = inhibition above about 34%, passing the limit was not always enough;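 also: antagonist mode with CXCL16 agonist at 10 nM final; 0% = 10 nM CXCL16 with DMSO and 100% = unstimulated wells without agonist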
EBI2 antag: EBI2 receptor antagonists, beta-arrestin recruitment, primary screen, cell-based, luminescence, 7a,25-OHC stimulation, uHTS; AID 651636, 2012; 0.81% of 360,000 active; inhibition, % at 5 µM; 7a,25-OHC stimulated; in the data active = inhibition above about 38%;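 also: enzyme fragment complementation signal reports receptor beta-arrestin coupling in cells; 0% = agonist plus DMSO wells and 100% = wells without agonist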
MOR ag counter: OPRM1 agonists via beta-arrestin recruitment, confirmation, counter-screen for mouse HTR2A agonist project, cell-based, luminescence, single concentration; shares compounds with m5-HT2A agonist; activation, % at 9.3 µM; 5.3% of 2,300 active; U2OS OPRM1 beta-arrestin PathHunter; DMSO 0%, DAMGO 9.3 µM 100%;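 active = mean activation above the mean of DMSO-only wells plus 3 SD, cut at about 0.5% in these data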
m5-HT2A ag conf: mouse HTR2A agonists, beta-arrestin recruitment, confirmation, cell-based, luminescence, CHO-K1 PathHunter, triplicate | AID 624381, 2012 | shares compounds with m5-HT2A agonist | activation, % at 7.6 µM | DMSO 0%, 30 µM serotonin 100% | 19% of 2,300 active;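 active = mean activation across triplicates above the hit threshold derived in the original primary screen, cut at about 15% in these data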
Starred values were filed as active, the others as inactive; / = no result given. Compounds with a hit are over-represented: about 2.1% of the library has one in this group of screens.

SMILES	APJ agonist	APJ antagonist	CCR6 antag	m5-HT2A agonist	CXCR6 inh	EBI2 antag	MOR ag counter	m5-HT2A ag conf
Cc1ccc(S(=O)(=O)N2CCN(C(=O)c3n[nH]c4ccccc34)CC2)cc1	-1	-6	-3	-8	-3	1	/	/
O=C(CN1C(=O)C2CC=CCC2C1=O)Nc1nc2ccccc2s1 (configuration not stated)	-3	8	12	16*	-2	1	-1	-2
COc1cc(OC)c(NC(=O)C2CCCO2)cc1Cl (configuration not stated)	-2	-20	9	16*	-8	-5	-1	-2
COc1nonc1NC(=O)CSc1nc2ccccc2[nH]1	-1	2	-18	-6	-16	-4	/	/
COc1cccc(-n2c(-c3ccccc3)c[nH]c2=S)c1	1	3	-2	22*	-17	-6	0.5*	3
COc1ccccc1CNc1nc(NCc2ccccc2)nc2ccsc12	/	/	/	-8	0	-2	/	/
O=C(O)CSCC(=O)N1CCN(c2ccnc3cc(Cl)ccc23)CC1	-1	-4	13	3	7	3	/	/
NC(=S)NN=C1C=CCCC1	/	/	17	19*	-1	11	-1	-1
Cc1nnsc1C(=O)N1CCCC1(C)C(=O)O (configuration not stated)	/	/	/	27*	2	3	-1	1
COc1ccc(-c2csc(C3=C(O)CN(Cc4ccc(S(N)(=O)=O)cc4)C3=N)n2)cc1OC	-4	1	-8	-1	-5	-3	/	/
Nc1ccc(N2CCN(c3ccc(Cl)c(Cl)c3)CC2)cc1	2	-13	-9	35*	-10	4	0	-5
Cc1ccc(N2C(=O)c3cccc4c([N+](=O)[O-])ccc(c34)C2=O)c2cccnc12	3	-16	21	1	3	43	/	/
O=C1C=C(c2n[nH]nc2-c2ccccc2)C[C@@H](c2ccc(F)cc2)C1	/	/	/	15*	3	18	-1	-4
Cc1cc(=O)c(C(=O)Nc2cccc(C(=O)NC3CC3)c2)nn1-c1ccccc1Cl	-3	10	12	15*	-3	-10	-1	0
O=C(COc1cccnc1[N+](=O)[O-])Nc1ncc(Cl)cc1Cl	17	-35	-2	5	-7	-25	/	/
Cc1ccc(CNC(=O)C2CC(=O)OC23CCCC3)c(C)c1 (configuration not stated)	-3	-10	-5	16*	7	14	0	1
C=C1C(=O)CC2=C1[C@](Cc1ccc(F)cc1)(C(=O)OC)N(C(=O)c1ccccc1)C2	/	/	/	3	5	3	/	/
Nc1cc(=O)[nH]c(SCc2cccc3ccccc23)n1	-4	12	-9	-1	-3	3	/	/
COc1ccc(NC(=O)c2cc([N+](=O)[O-])ccc2O)cc1	-3	22	10	15*	-8	6	-1	-3
COc1ccc(OC)c(C2C(C(=O)Nc3ccccc3OC)=C(C)Nc3nc(CCCO)nn32)c1 (configuration not stated)	-3	18	6	5	3	3	/	/
N#Cc1ccc(S(=O)(=O)N2CCN(CC(=O)Nc3ccccc3C(=O)NC3CC3)CC2)cc1	1	-3	13	2	-20	4	/	/
CC(=O)N1CCc2cc(NC(=O)C3(C)CCN3CCc3ccccc3)ccc21 (configuration not stated)	/	/	/	-1	8	32	/	/
Cc1cccc(NC(=O)c2cnc3ccccn3c2=O)c1	0	9	19	26*	4	0	-1	-1
COc1ccccc1CC(=O)NNC(=O)c1cccs1	-4	3	18	15*	5	5	-1	-1
O=C(c1cc(-c2ccco2)on1)N1CCN(c2ccccc2)CC1	-4	19	3	30*	6	0	0	-1
SMILES	APJ agonist	APJ antagonist	CCR6 antag	m5-HT2A agonist	CXCR6 inh	EBI2 antag	MOR ag counter	m5-HT2A ag conf
Cc1ccc(Nc2ccc([N+](=O)[O-])nc2[N+](=O)[O-])cc1	5	-18	6	15*	-8	-10	0	-4
Cc1ccc(C)c(N2CCN(C(=O)Cn3c(=O)oc4cc(S(=O)(=O)N5CCCC5)ccc43)CC2)c1	-3	1	8	29*	3	5	0	-2
CCCCn1nnnc1C(c1cc2ccccc2o1)N1CCCC1 (configuration not stated)	/	/	/	-5	3	-10	/	/
CCOc1ccc(N(CC(=O)NCCSc2ccccn2)S(=O)(=O)c2ccc(Cl)cc2)cc1	0	4	11	-7	16	24	/	/
CCc1nnc(NC(=O)CCC(=O)N2CCN(Cc3ccccc3)CC2)s1	-2	10	-3	16*	3	-2	-1	-4
Cc1ccc(C(=O)N(c2ccccn2)C(C)c2ccco2)cc1C (configuration not stated)	-3	14	8	-2	7	-4	/	/
O=C1CC(N2CCN(c3ccc(Cl)c(Cl)c3)CC2)C(=O)N1 (configuration not stated)	-1	6	8	19*	-8	-3	1.6*	18*
CCOc1ccccc1N(CC(=O)Nc1ccc(OC)cc1)S(=O)(=O)c1ccccc1	-1	12	19	-5	0	-1	/	/
Cc1cc(C)c(S(=O)(=O)N2CCN(C(=O)c3c(C)nn(-c4ccccc4)c3Cl)CC2)c(C)c1	/	/	2	4	-1	-7	/	/
Cc1ccc(NC(=O)CCn2cnc3ccccc3c2=O)cc1	-1	16	-3	-1	5	-3	/	/
CCOCCn1c(=O)c2c(nc3n2CC(C)CN3CCc2ccccc2)n(C)c1=O (configuration not stated)	-2	1	-3	15*	1	2	0	-1
O=C(NC1CCCCC1)C1CCN(C(=O)c2ccc(-c3ccccc3)cc2)CC1	-5	3	1	-6	8	38	/	/
O=c1c2ccccc2nc(/C=C/c2cccnc2)n1CCc1ccccc1	-4	5	8	-2	2	11	/	/

Bioassay records deposited in PubChem by several laboratories.
